Source: ChEMBL document CHEMBL4325893, “Synthesis and antibacterial profiles of targeted triclosan derivatives” (2019)
Values after ≈ are worked out from the molar mass of the structure shown.

Legend:
Enterococcus faecalis [1] = assay: Antibacterial activity against Enterococcus faecalis ATCC 29212 after 18 hrs; assay type: functional; conditions: ATCC 29212, 18 h
Summary of the method: (§1)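 Broth microdilution in Nutrient Broth No. 2; stocks in ethanol diluted to 0.01–128 µg/ml (triclosan) or 0.25–256 µg/ml (glycosides). Overnight 37 °C NB2 cultures diluted 1 in 10^4 in saline and added to the dilutions. Incubation at 37 °C with agitation, OD read every 15 min; MIC is the lowest concentration preventing any OD rise after 18 h.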

Citrobacter freundii = assay: Antibacterial activity against Citrobacter freundii 8090 after 18 hrs; assay type: functional; conditions: Citrobacter freundii, 8090, 18 h; summary of the method: as §1
Bacillus subtilis = assay: Antibacterial activity against Bacillus subtilis NCTC 10073 after 18 hrs; assay type: functional; conditions: NCTC 10073, 18 h; summary of the method: as §1
Streptococcus agalactiae = assay: Antibacterial activity against Streptococcus agalactiae OCC 182 after 18 hrs; assay type: functional; conditions: OCC 182, 18 h
Summary of the method: (§2)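 Broth microdilution in Nutrient Broth No. 2. Ethanol stocks were diluted in broth to 0.01–128 µg/ml for triclosan and 0.25–256 µg/ml for glycosides. Overnight 37°C NB2 cultures were diluted 1 in 10^4 in saline and added to the wells. Plates were incubated at 37°C with OD read every 15 min after agitation. MIC was the lowest concentration giving no OD increase at 18 h.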

Staphylococcus aureus [2] = assay: Antibacterial activity against Staphylococcus aureus ATCC 29213 after 18 hrs; assay type: functional; conditions: ATCC 29213, 18 h; summary of the method: as §1
Escherichia coli [3] = assay: Antibacterial activity against Escherichia coli ATCC 35218 after 18 hrs; assay type: functional; conditions: ATCC 35218, 18 h; summary of the method: as §1
Escherichia coli [4] = assay: Antibacterial activity against Escherichia coli ATCC 25922 after 18 hrs; assay type: functional; conditions: ATCC 25922, 18 h; summary of the method: as §1
Staphylococcus aureus [5] = assay: Antibacterial activity against Staphylococcus aureus ATCC 25923 after 18 hrs; assay type: functional; conditions: ATCC 25923, 18 h; summary of the method: as §1
Hafnia alvei = assay: Antibacterial activity against Hafnia alvei 13337 after 18 hrs; assay type: functional; conditions: Hafnia alvei, 13337, 18 h; summary of the method: as §1
Staphylococcus aureus [6] = assay: Antibacterial activity against Staphylococcus aureus ATCC 9144 after 18 hrs; assay type: functional; conditions: ATCC 9144, 18 h; summary of the method: as §1
[7] = test system: Staphylococcus epidermidis; assay: Antibacterial activity against Staphylococcus epidermidis ATCC 14990 after 18 hrs; assay type: functional; conditions: ATCC 14990, 18 h; summary of the method: as §1
Enterococcus faecium = assay: Antibacterial activity against Enterococcus faecium ATCC 19434 after 18 hrs; assay type: functional; conditions: ATCC 19434, 18 h; summary of the method: as §1
Serratia marcescens = assay: Antibacterial activity against Serratia marcescens OCC 217 after 18 hrs; assay type: functional; conditions: OCC 217, 18 h; summary of the method: as §1
[8] = test system: Staphylococcus saprophyticus; assay: Antibacterial activity against Staphylococcus saprophyticus ATCC 15305 after 18 hrs; assay type: functional; conditions: ATCC 15305, 18 h; summary of the method: as §2
Staphylococcus aureus [9] = assay: Antibacterial activity against Staphylococcus aureus NCTC 13758 after 18 hrs; assay type: functional; conditions: NCTC 13758, 18 h; summary of the method: as §1
Enterococcus faecalis [10] = assay: Antibacterial activity against Enterococcus faecalis ATCC 33186 after 18 hrs; assay type: functional; conditions: ATCC 33186, 18 h; summary of the method: as §1
[11] = Antibacterial activity against Salmonella enterica subspecies enterica serotype Infantis OCC 2133 after 18 hrs; assay type: functional, Salmonella enterica subsp. enterica serovar Infantis; conditions: OCC 2133, 18 h; summary of the method: as §1
Escherichia hermannii = assay: Antibacterial activity against Escherichia hermannii 33650 after 18 hrs; assay type: functional; conditions: Atlantibacter hermannii, 33650, 18 h; summary of the method: as §1
Staphylococcus aureus [12] = assay: Antibacterial activity against Staphylococcus aureus OCC 106 after 18 hrs; assay type: functional; conditions: OCC 106, 18 h; summary of the method: as §1
Klebsiella pneumoniae = assay: Antibacterial activity against Klebsiella pneumoniae ATCC 10031 after 18 hrs; assay type: functional; conditions: ATCC 10031, 18 h; summary of the method: as §1
[13] = Antibacterial activity against Salmonella enterica subspecies enterica serotype Poona NCTC 4840 after 18 hrs; assay type: functional, Salmonella enterica subsp. enterica serovar Poona; conditions: NCTC 4840, 18 h; summary of the method: as §1
Escherichia coli [14] = assay: Antibacterial activity against Escherichia coli NCTC 13216 after 18 hrs; assay type: functional; conditions: NCTC 13216, 18 h; summary of the method: as §1
Streptococcus viridans = assay: Antibacterial activity against Streptococcus viridans OCC 234 after 18 hrs; assay type: functional; conditions: OCC 234, 18 h; summary of the method: as §2
Klebsiella aerogenes = assay: Antibacterial activity against Klebsiella aerogenes NCTC 8167 after 18 hrs; assay type: functional; conditions: NCTC 8167, 18 h; summary of the method: as §1
[15] = Antibacterial activity against Salmonella enterica subspecies enterica serotype Dublin OCC 627 after 18 hrs; assay type: functional, Salmonella enterica subsp. enterica serovar Dublin; conditions: OCC 627, 18 h; summary of the method: as §1
Cronobacter sakazakii = assay: Antibacterial activity against Cronobacter sakazakii 29544 after 18 hrs; assay type: functional; conditions: Cronobacter sakazakii, 29544, 18 h; summary of the method: as §1
Salmonella typhimurium = assay: Antibacterial activity against Salmonella enterica subspecies enterica serotype typhimurium ATCC 14028 after 18 hrs; assay type: functional, Salmonella enterica subsp. enterica serovar Typhimurium; conditions: ATCC 14028, 18 h; summary of the method: as §1
Staphylococcus aureus [16] = assay: Antibacterial activity against Staphylococcus aureus OCC 104 after 18 hrs; assay type: functional; conditions: OCC 104, 18 h; summary of the method: as §1
Escherichia coli [17] = assay: Antibacterial activity against Escherichia coli OCC 122 after 18 hrs; assay type: functional; conditions: OCC 122, 18 h; summary of the method: as §1

## OC[C@H]1O[C@@H](Oc2cc(Cl)ccc2Oc2ccc(Cl)cc2Cl)[C@H](O)[C@@H](O)[C@@H]1O
Enterococcus faecalis [1]
  MIC: 16 µg/mL (≈ 35.4 µM)
Citrobacter freundii
  MIC: 64 µg/mL (≈ 142 µM)
Bacillus subtilis
  MIC: 256 µg/mL (≈ 567 µM)
Streptococcus agalactiae
  MIC: 256 µg/mL (≈ 567 µM)
Staphylococcus aureus [2]
  MIC: 4 to 8 µg/mL (≈ 8.86 to 17.7 µM)
Escherichia coli [3]
  MIC: 8 to 64 µg/mL (≈ 17.7 to 142 µM)
Escherichia coli [4]
  MIC: 8 to 64 µg/mL (≈ 17.7 to 142 µM)
Staphylococcus aureus [5]
  MIC: 4 to 8 µg/mL (≈ 8.86 to 17.7 µM)
Hafnia alvei
  MIC: 4 µg/mL (≈ 8.86 µM)
Staphylococcus aureus [6]
  MIC: 4 to 8 µg/mL (≈ 8.86 to 17.7 µM)
[7]
  MIC: 8 to 16 µg/mL (≈ 17.7 to 35.4 µM)
Enterococcus faecium
  MIC: > 256 µg/mL
Serratia marcescens
  MIC: > 256 µg/mL
[8]
  MIC: 64 µg/mL (≈ 142 µM)
Staphylococcus aureus [9]
  MIC: 4 to 8 µg/mL (≈ 8.86 to 17.7 µM)
Enterococcus faecalis [10]
  MIC: 16 µg/mL (≈ 35.4 µM)
[11]
  MIC: 16 to 32 µg/mL (≈ 35.4 to 70.8 µM)
Escherichia hermannii
  MIC: 16 µg/mL (≈ 35.4 µM)
Staphylococcus aureus [12]
  MIC: 4 to 8 µg/mL (≈ 8.86 to 17.7 µM)
Klebsiella pneumoniae
  MIC: 0.5 µg/mL (≈ 1.11 µM)
[13]
  MIC: 16 to 32 µg/mL (≈ 35.4 to 70.8 µM)
Escherichia coli [14]
  MIC: 8 to 64 µg/mL (≈ 17.7 to 142 µM)
Streptococcus viridans
  MIC: 256 µg/mL (≈ 567 µM)
Klebsiella aerogenes
  MIC: 32 µg/mL (≈ 70.8 µM)
[15]
  MIC: 16 to 32 µg/mL (≈ 35.4 to 70.8 µM)
Cronobacter sakazakii
  MIC: 64 µg/mL (≈ 142 µM)
Salmonella typhimurium
  MIC: 16 to 32 µg/mL (≈ 35.4 to 70.8 µM)
Staphylococcus aureus [16]
  MIC: 4 to 8 µg/mL (≈ 8.86 to 17.7 µM)
Escherichia coli [17]
  MIC: 8 to 64 µg/mL (≈ 17.7 to 142 µM)
